SUMO Mot1 rescue: blocks SUMOylation pathway, rescuing yeast Mot1-301 growth | S. cerevisiae Mot1-301 growth rescue, ATP luminescence, 38.5C; percent above DMSO median, 100 means doubled | growth rescue, % at 18.8 µM | 1% of 320,000 active | AID 2716;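 active means every valid replicate shows activation above 250% relative to neutral control wells; inactive means the rest, any valid replicate at or below 250%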
NALP1 yeast inh: NALP1 inhibition; S. cerevisiae NALP1/ASC/caspase-1 growth, X-gal OD620, 72 h; 0.61% of 280,000 active; inhibition, % at 10 µM; in the data active means inhibition mostly above about 24%, no sharp cut-off; inactive means mostly below about 32%
NALP3 yeast inh: NALP3 inhibition in yeast. AID 2825. Yeast reconstituted NLRP3/ASC/caspase-1, beta-gal luminescence, 24 h. 0.39% of 330,000 active. inhibition, % at 10 µM;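 active means inhibition of 50% or more; inactive means inhibition below 50%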
PolyA inhibitor: inhibitors of polyadenylation in S. cerevisiae. S. cerevisiae SKY197-pL101 polyadenylation reporter, beta-gal luminescence; efflux-impaired pdr1/pdr3 knockout yeast; score 100 = 6 SD above DMSO. activity score, % at 12 µM. 0.02% of 300,000 active. AID 1875;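 active means lowest replicate activity score at least 50, where 100 means six control SD above control mean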;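 further: yeast exposed to compound for 9 h at 30 °C; higher score means more reporter readthrough which indicates perturbed polyadenylation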
VIM-2 inhibitor: inhibitors of Pseudomonas aeruginosa VIM-2 metallo-beta-lactamase; purified VIM-2, nitrocefin hydrolysis, epi-absorbance fluorescence; inhibition, % at 5.6 µM; 0.89% of 290,000 active; AID 1527;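 active means inhibition above the mean of all tested compounds plus 3 SD, cutoff set per screening run, cut at about 7.5% in these data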;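 further: red hydrolysis product quenches plate fluorescence so inhibitors raise well fluorescence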
IMP-1 inh-1: blocks Pseudomonas aeruginosa IMP-1 metallo-beta-lactamase; purified IMP-1, nitrocefin hydrolysis, epi-absorbance fluorescence; inhibition, % at 5.6 µM; 0.45% of 290,000 active;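 active means inhibition above the mean plus 3 SD of all compounds in the same screening run, cut at about 4.5% in these data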
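System: purified IMP-1 / Input: IMP-1 dispensed at 0.2 nM / Medium: 50 mM HEPES pH 7.1, 50 µM ZnSO4, 0.05% Brij 35 / Timing: 15 min enzyme–compound preincubation, then 25 min nitrocefin reaction, 25 °C / Technique: plate fluorescence quenching by hydrolysis product, ex 480/em 530 nm / Repeats: singlicate testing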
IMP-1 inh-2: IMP-1 inhibition, counter-screen for VIM-2 inhibitors. shares compounds with VIM-2 inhibitor. purified IMP-1, nitrocefin hydrolysis, epi-absorbance fluorescence. inhibition, % at 5.6 µM. 1,300 tested, under 10 active. AID 1856; call rule not given here
VIM-2 FRET ctr: counter-screen for VIM-2 inhibitors: epi-absorbance artifacts via FRET; shares compounds with VIM-2 inhibitor; purified VIM-2, CCF2 FRET substrate hydrolysis; inhibition, % at 5.6 µM; 23% of 1,300 active;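 active means inhibition above the mean of all tested compounds plus 3 SD, cut at about 19% in these data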
TEM-1 counter: TEM-1 inhibition, counter-screen for VIM-2 inhibitors | shares compounds with VIM-2 inhibitor | Purified TEM-1, nitrocefin hydrolysis, epi-absorbance fluorescence | inhibition, % at 5.6 µM | 3% of 1,300 active | AID 1866;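 active means inhibition above that campaign's mean inhibition plus 3 SD, cut at about 0.46% in these data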
Target sequence (P62593 whole entry, looked up): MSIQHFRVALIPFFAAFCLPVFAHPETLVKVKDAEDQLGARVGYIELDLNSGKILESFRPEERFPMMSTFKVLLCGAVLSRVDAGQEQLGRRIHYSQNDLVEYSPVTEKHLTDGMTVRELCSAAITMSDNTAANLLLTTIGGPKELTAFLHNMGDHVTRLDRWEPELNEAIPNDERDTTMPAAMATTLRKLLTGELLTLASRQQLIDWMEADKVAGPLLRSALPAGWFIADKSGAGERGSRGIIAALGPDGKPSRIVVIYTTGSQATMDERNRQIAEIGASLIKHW
VIM-2 confirm 2: confirmation of P. aeruginosa VIM-2 metallo-beta-lactamase inhibitors. shares compounds with VIM-2 inhibitor. purified VIM-2, nitrocefin hydrolysis, epi-absorbance. inhibition, % at 5.6 µM. 96% of 1,300 active;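 active means inhibition of the VIM-2 beta-lactamase enzyme above about 11% from the earlier first-round screen, limit read from the data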
Numbers stand for hits; i = inactive; nt = no result shown. An excerpt weighted towards active compounds, which were near 2.9% of everything screened.

SMILES	SUMO Mot1 rescue	NALP1 yeast inh	NALP3 yeast inh	PolyA inhibitor	VIM-2 inhibitor	IMP-1 inh-1	IMP-1 inh-2	VIM-2 FRET ctr	TEM-1 counter	VIM-2 confirm 2
COc1cc(NC(=O)c2cccnc2)ccc1-c1cc2ccccc2oc1=O	i	i	i	i	i	i	nt	nt	nt	nt
CC(C)C(C(=O)Nc1ccccc1)N1C(=O)c2ccccc2C1=O (stereo unspecified)	i	i	i	i	i	i	nt	nt	nt	nt
Cc1ccc(CN2CCC(N3CC(C)OC(C)C3)CC2)cc1 (stereo unspecified)	i	i	i	i	i	i	nt	nt	nt	nt
O=C(N[C@@H](Cc1ccccc1)C(=O)NC1CCCCC1)c1ccco1	i	i	i	i	i	i	nt	nt	nt	nt
CC(=O)N/N=C/c1cc(C(C)(C)C)cc(/C=N/NC(C)=O)c1O	i	i	nt	nt	39	i	i	i	i	55
Cn1c(=O)c2sccc2n2c(CCCC(=O)N3CCN(c4ccccn4)CC3)nnc12	i	i	i	i	13	i	i	i	i	20
COc1cc2c(cc1OC)CN(C(=O)C1CCN(S(=O)(=O)c3ccccc3F)CC1)CC2	i	i	i	i	i	i	nt	nt	nt	nt
O=C(CSc1nnc(NC(=O)c2ccccc2[N+](=O)[O-])s1)NCC1CCCO1 (stereo unspecified)	i	i	i	i	19	i	i	35	i	23
O=C(Nc1ccccc1Cl)N1CCN(c2ccc3nnc(-c4ccccc4)n3n2)CC1	i	i	i	i	16	i	i	i	i	24
CC(=O)c1c2c3c(cccc3n(C)c1=O)C(=O)c1ccccc1-2	i	i	i	i	22	i	i	i	i	30
O=C(CCN1C(=O)/C(=C/c2ccccc2F)SC1=S)NCCCn1ccnc1	i	i	i	i	37	i	i	44	i	41
CSCCC(NC(=O)c1ccccc1Cl)C(=O)N1CCN(c2ccccn2)CC1 (stereo unspecified)	i	i	i	i	i	i	nt	nt	nt	nt
CC1(C)CC(NC(=O)C2CCN(S(=O)(=O)c3ccc(F)cc3)CC2)CC(C)(C)N1	i	i	i	i	i	i	nt	nt	nt	nt
Cc1cc(=O)oc2c(C)c(OCC(=O)NC3CCN(Cc4ccccc4)CC3)ccc12	i	i	i	i	13	i	i	i	i	21
COc1ccc(N=Cc2c(O)c3ccccc3n2C(C)=O)cc1	i	i	i	i	i	i	nt	nt	nt	nt
Cc1cc(=O)[nH]c2nnc(-c3ccc(Cl)cc3)n12	i	i	i	i	i	i	nt	nt	nt	nt
CC(C(=O)O)N1C(=O)C2C3c4ccccc4C(c4ccccc43)[C@@H]2C1=O (stereo partly specified)	i	i	i	i	i	i	nt	nt	nt	nt
CCCc1cc(N2CCN(C(=O)c3ccco3)CC2)n2c(nc3ccccc32)c1C#N	i	i	i	i	14	i	i	i	i	28
Cc1cnc(CNC(=O)c2ccc3oc(Cc4ccc(Cl)cc4)nc3c2)cn1	i	i	i	i	i	i	nt	nt	nt	nt
CCCN1CCN(C(=O)Cn2nc(CC)n3c(cc4sccc43)c2=O)CC1	i	i	i	i	33	i	i	i	i	39
CCN(CC)CCCNC(=O)c1cc2c(=O)n(CC)c3ccccc3c2s1	i	i	i	i	14	i	i	i	i	21
COc1ccccc1Nc1nnc(SCc2cc(=O)n3ccsc3n2)s1	i	i	i	i	13	i	i	i	3.0	12
C[C@@H]1CCC[C@]2(O[C@H](CCO)C[C@@H](O)[C@@H]2O)O1	i	nt	i	i	nt	nt	nt	nt	nt	nt
CC(=O)Nc1nnc(SCC(=O)NCC2CCCO2)s1 (stereo unspecified)	i	i	i	i	nt	nt	nt	nt	nt	nt
Cc1nnc2c(N3CCN(C(=O)c4ccco4)CC3)nc3ccccc3n12	i	i	i	i	13	i	i	i	i	19
SMILES	SUMO Mot1 rescue	NALP1 yeast inh	NALP3 yeast inh	PolyA inhibitor	VIM-2 inhibitor	IMP-1 inh-1	IMP-1 inh-2	VIM-2 FRET ctr	TEM-1 counter	VIM-2 confirm 2
Oc1ccc(Br)cc1CNc1cccc2cccnc12	i	i	i	i	i	i	nt	nt	nt	nt
CCOC(=O)C1CCN(C(=O)c2cc(C)n(C(C)(C)C)n2)CC1	i	nt	i	i	i	i	nt	nt	nt	nt
CCN(CC)CCNC(=O)c1cc2c(=O)n(CC)c3ccccc3c2s1	i	i	i	i	14	i	i	i	i	21
O=c1c(-c2ccc(F)cc2)[n+]([O-])c2ccccc2n1OCc1ccccn1	i	i	i	i	i	i	nt	nt	nt	nt
CCCCNS(=O)(=O)c1ccc2nc(-c3cccnc3)cc(C(=O)NCC(OC)OC)c2c1	i	i	i	i	i	i	nt	nt	nt	nt
COCCn1c(SCC(=O)N2CCCC2)nnc1-c1ccco1	i	i	i	i	i	i	nt	nt	nt	nt
CN1CCN(C(=O)CSc2nc(-c3ccco3)cc(C(F)(F)F)n2)CC1	i	i	i	i	43	i	i	i	i	57
Cc1nc(N2CCOCC2)c2oc3ccccc3c2n1	i	i	i	i	19	i	i	i	i	34
Cc1nc(S/C(=C\c2ccc(-c3ccc(C(=O)O)c(Cl)c3)o2)C(=O)O)n[nH]1	nt	i	nt	i	16	i	i	17	i	17
Cc1nc(NCCc2cnc[nH]2)c2oc3ccccc3c2n1	i	i	i	i	71	i	i	i	1.7	84
COc1ccc(CNc2ccccn2)c(O)c1	nt	i	i	i	i	i	nt	nt	nt	nt
Cc1ccc(Oc2cc(C)nc(-c3ccccc3O)n2)cc1	i	i	i	i	i	i	nt	nt	nt	nt
COc1ccc2[nH]c(C(=O)O)c(CCN3C(=O)c4ccc(C(=O)O)cc4C3=O)c2c1	i	i	i	i	71	i	i	84	i	75
COc1ccc(N=C2SC(CC(=O)Nc3ccccc3)C(=O)N2Cc2ccccn2)cc1 (stereo unspecified)	i	i	i	i	i	i	nt	nt	nt	nt
COc1cccc(CC(NC(C)=O)C(=O)NC2CCN(C(=O)c3ccc(Cl)cc3)CC2)c1 (stereo unspecified)	nt	i	i	i	i	i	nt	nt	nt	nt
O=C(O)c1[nH]c2ccc(Br)cc2c1CCN1C(=O)c2cccc([N+](=O)[O-])c2C1=O	i	i	i	i	61	i	i	79	i	68
Cc1c(OCC(=O)NC2CCN(Cc3ccccc3)CC2)ccc2c3c(c(=O)oc12)CCC3	i	i	i	i	36	i	i	i	i	45
